Experimental data taken from ChEMBL document CHEMBL1649560, “Beta-lactamase-mediated beta-lactam resistance in Campylobacter species: prevalence of Cj0299 (bla OXA-61) and evidence for a novel beta-Lactamase in C. jejuni” (2009).
Converted amounts (≈) assume the structure as drawn.

Columns and labels:
Type in all cases: functional
Campylobacter jejuni [1] = test: Antibacterial activity against bla gene-negative and nitrocefin reaction-positive beta-lactamase harboring Campylobacter jejuni isolate P843 by NCCLS agar doubling dilution method in presence of clavulanic acid
In short: (§1)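 MICs of β-lactams by agar doubling dilution following the NCCLS (CLSI) Campylobacter Working Group procedure, with C. jejuni NCTC 11168 and C. coli NCTC 11366 as controls. Isolates were from UK poultry flocks. β-Lactamase status was set by Cj0299 PCR (281-bp amplimer) and by a nitrocefin colour change of sonicated lysate within 5 min, or within 30 min on repeat.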

Campylobacter jejuni [2] = test: Antibacterial activity against bla gene-positive and nitrocefin reaction-positive beta-lactamase harboring Campylobacter jejuni isolate P1618 by NCCLS agar doubling dilution method in presence of clavulanic acid; in short: as §1
Campylobacter jejuni [3] = test: Antibacterial activity against bla gene-negative and nitrocefin reaction-negative beta-lactamase harboring Campylobacter jejuni isolate P850 by NCCLS agar doubling dilution method in presence of clavulanic acid; in short: as §1
Campylobacter coli [4] = test: Antibacterial activity against Campylobacter coli by NCCLS agar doubling dilution method
In short: (§2)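 MICs by agar doubling dilution following the NCCLS (CLSI) Campylobacter Working Group procedure, applied to ampicillin- and amoxicillin-resistant isolates from UK chicken flocks (2000–2006). C. jejuni NCTC 11168 and C. coli NCTC 11366 served as control strains. Resistance was called at an ampicillin cutoff of 8 μg/ml. Other agents were judged against Enterobacteriaceae guidelines (BSAC, CLSI).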

Campylobacter jejuni [5] = test: Antibacterial activity against bla gene-positive and nitrocefin reaction-positive beta-lactamase harboring Campylobacter jejuni isolate P1650 by NCCLS agar doubling dilution method in presence of clavulanic acid
In short: (§3)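 MICs by agar doubling dilution per the NCCLS (now CLSI) Campylobacter Working Group method. Isolates came from UK chicken flocks (feces, ceca or farm environment), 2000–2006. C. jejuni NCTC 11168 and C. coli NCTC 11366 served as control strains. The ampicillin resistance cutoff was 8 μg/ml; BSAC/CLSI Enterobacteriaceae guidelines were used for other agents.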

Campylobacter jejuni [6] = test: Antibacterial activity against bla gene-positive and nitrocefin reaction-positive beta-lactamase harboring Campylobacter jejuni isolate P1093 by NCCLS agar doubling dilution method in presence of clavulanic acid; in short: as §1
Campylobacter jejuni [7] = test: Antibacterial activity against bla gene-positive and nitrocefin reaction-positive beta-lactamase harboring Campylobacter jejuni isolate P790 by NCCLS agar doubling dilution method in presence of clavulanic acid; in short: as §3
Campylobacter jejuni [8] = test: Antibacterial activity against Campylobacter jejuni by NCCLS agar doubling dilution method; in short: as §2
Campylobacter jejuni [9] = test: Antibacterial activity against Campylobacter jejuni isolate P338 harboring blaOXA-61::cat gene by NCCLS agar doubling dilution method in presence of clavulanic acid
In short: (§4)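 Agar doubling dilution MICs (NCCLS/CLSI Campylobacter Working Group method) against Cj0299-inactivated mutants. Mutants were made by transforming the C. jejuni isolate with pCI and selecting on Mueller-Hinton agar with 10 μg/ml chloramphenicol for 3–5 days. Chromosomal insertion was confirmed by PCR with Cj0299 and cat primers.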

Campylobacter jejuni [10] = test: Antibacterial activity against bla gene-positive and nitrocefin reaction-negative beta-lactamase harboring Campylobacter jejuni isolate P1698 by NCCLS agar doubling dilution method in presence of clavulanic acid; in short: as §1
Campylobacter jejuni [11] = test: Antibacterial activity against bla gene-positive and nitrocefin reaction-positive beta-lactamase harboring Campylobacter jejuni isolate P316 by NCCLS agar doubling dilution method in presence of clavulanic acid; in short: as §3
Campylobacter coli [12] = test: Antibacterial activity against bla gene-positive and nitrocefin reaction-positive beta-lactamase harboring Campylobacter coli isolate P1826 by NCCLS agar doubling dilution method in presence of clavulanic acid; in short: as §1
Campylobacter coli [13] = test: Antibacterial activity against Campylobacter coli by NCCLS agar doubling dilution method in presence of clavulanic acid; in short: as §2
Campylobacter jejuni [14] = test: Antibacterial activity against bla gene-positive and nitrocefin reaction-negative beta-lactamase harboring Campylobacter jejuni isolate NCTC 11168 by NCCLS agar doubling dilution method in presence of clavulanic acid; in short: as §1
Campylobacter coli [15] = test: Antibacterial activity against bla-positive and beta-lactamase-weakly positive Campylobacter coli isolate P1627 by NCCLS agar doubling dilution method in presence of clavulanic acid; in short: as §2
Campylobacter jejuni [16] = test: Antibacterial activity against bla gene-positive and nitrocefin reaction-negative beta-lactamase harboring Campylobacter jejuni isolate P1699 by NCCLS agar doubling dilution method in presence of clavulanic acid; in short: as §1
Campylobacter coli [17] = test: Antibacterial activity against bla gene-positive and nitrocefin reaction-positive beta-lactamase harboring Campylobacter coli isolate P321 by NCCLS agar doubling dilution method in presence of clavulanic acid; in short: as §1
Campylobacter jejuni [18] = test: Antibacterial activity against bla gene-positive and nitrocefin reaction-positive beta-lactamase harboring Campylobacter jejuni isolate P286 by NCCLS agar doubling dilution method in presence of clavulanic acid; in short: as §3
Campylobacter jejuni [19] = test: Antibacterial activity against Campylobacter jejuni isolate P1093 harboring blaOXA-61::cat gene by NCCLS agar doubling dilution method in presence of clavulanic acid; in short: as §4
Campylobacter jejuni [20] = test: Antibacterial activity against bla gene-negative and nitrocefin reaction-positive beta-lactamase harboring Campylobacter jejuni isolate P854 by NCCLS agar doubling dilution method in presence of clavulanic acid; in short: as §1
Campylobacter jejuni [21] = test: Antibacterial activity against bla gene-positive and nitrocefin reaction-positive beta-lactamase harboring Campylobacter jejuni isolate P285 by NCCLS agar doubling dilution method in presence of clavulanic acid; in short: as §3
Campylobacter jejuni [22] = test: Antibacterial activity against bla gene-positive and nitrocefin reaction-positive beta-lactamase harboring Campylobacter jejuni isolate P338 by NCCLS agar doubling dilution method in presence of clavulanic acid; in short: as §3
Campylobacter jejuni [23] = test: Antibacterial activity against bla gene-positive and nitrocefin reaction-positive beta-lactamase harboring Campylobacter jejuni isolate P305 by NCCLS agar doubling dilution method in presence of clavulanic acid; in short: as §3
Campylobacter jejuni [24] = test: Antibacterial activity against bla gene-negative and nitrocefin reaction-negative beta-lactamase harboring Campylobacter jejuni isolate P1962 by NCCLS agar doubling dilution method in presence of clavulanic acid; in short: as §1
Campylobacter jejuni [25] = test: Antibacterial activity against bla gene-negative and nitrocefin reaction-negative beta-lactamase harboring Campylobacter jejuni isolate P835 by NCCLS agar doubling dilution method in presence of clavulanic acid; in short: as §1
Campylobacter jejuni [26] = test: Antibacterial activity against Campylobacter jejuni by NCCLS agar doubling dilution method in presence of clavulanic acid; in short: as §2
Campylobacter jejuni [27] = test: Antibacterial activity against Campylobacter jejuni isolate P270 harboring blaOXA-61::cat gene by NCCLS agar doubling dilution method in presence of clavulanic acid
Campylobacter jejuni [28] = test: Antibacterial activity against bla gene-positive and nitrocefin reaction-positive beta-lactamase harboring Campylobacter jejuni isolate P1730 by NCCLS agar doubling dilution method in presence of clavulanic acid; in short: as §3

SMILES: O=C(O)[C@H]1/C(=C/CO)O[C@@H]2CC(=O)N21 [CLAVULANIC ACID]
- MIC (Campylobacter jejuni [1]): 4 µg/mL
- MIC (Campylobacter jejuni [2]): 2 µg/mL
- MIC (Campylobacter jejuni [3]): 4 µg/mL
- MIC50 (Campylobacter coli [4]): 16 µg/mL (≈ 80.3 µM)
- MIC90 (Campylobacter coli [4]): 32 µg/mL (≈ 161 µM)
- MIC (Campylobacter jejuni [5]): 4 µg/mL
- MIC (Campylobacter jejuni [6]): 32 µg/mL
- MIC (Campylobacter jejuni [7]): 16 µg/mL
- MIC50 (Campylobacter jejuni [8]): 4 µg/mL (≈ 20.1 µM)
- MIC90 (Campylobacter jejuni [8]): 8 µg/mL (≈ 40.2 µM)
- MIC (Campylobacter jejuni [9]): 1 µg/mL
- MIC (Campylobacter jejuni [10]): 1 µg/mL
- MIC (Campylobacter jejuni [11]): 8 µg/mL
- MIC (Campylobacter coli [12]): 8 µg/mL
- MIC50 (Campylobacter coli [13]): 16 µg/mL
- MIC90 (Campylobacter coli [13]): 32 µg/mL
- MIC (Campylobacter jejuni [14]): 1 µg/mL
- MIC (Campylobacter coli [15]): 4 µg/mL
- MIC (Campylobacter jejuni [16]): 4 µg/mL
- MIC (Campylobacter coli [17]): 8 µg/mL
- MIC (Campylobacter jejuni [18]): 8 µg/mL
- MIC (Campylobacter jejuni [19]): 0.5 µg/mL
- MIC (Campylobacter jejuni [20]): 4 µg/mL
- MIC (Campylobacter jejuni [21]): 8 µg/mL
- MIC (Campylobacter jejuni [22]): 8 µg/mL
- MIC (Campylobacter jejuni [23]): 8 µg/mL
- MIC (Campylobacter jejuni [24]): 0.5 µg/mL
- MIC (Campylobacter jejuni [25]): 0.5 µg/mL
- MIC50 (Campylobacter jejuni [26]): 4 µg/mL
- MIC90 (Campylobacter jejuni [26]): 8 µg/mL
- MIC (Campylobacter jejuni [27]): 0.25 µg/mL
- MIC (Campylobacter jejuni [28]): 8 µg/mL
